How the values were obtained:
[1] = test system: Tribolium castaneum; test: Antifeedant activity against Tribolium castaneum (red flour beetle) assessed as reduction of food consumption after 3 days by flour disk bioassay relative to control; assay type: functional, organism-based
How it was run: (§1)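 Adult T. castaneum from a lab colony kept in the dark at 28–30 °C, 70%–80% RH, starved 24 h. Treated flour disks (36–39 mg) air-dried overnight, then equilibrated 48 h at 28–30 °C. Twenty unsexed, group-weighed adults per vial for 3 days; uneaten disk weighed against controls. Insect-free treated vials corrected for solvent evaporation. Six replicates; 10–1000 ppm; EC50 by linear regression.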

[2] = test system: Tribolium castaneum; test: Antifeedant activity against Tribolium castaneum (red flour beetle) assessed as reduction of food consumption at 300 ppm after 3 days by flour disk bioassay relative to control; assay type: functional; how it was run: as §1
[3] = test system: Tribolium castaneum; test: Antifeedant activity against Tribolium castaneum (red flour beetle) assessed as reduction of food consumption at 100 ppm after 3 days by flour disk bioassay relative to control; assay type: functional; how it was run: as §1
[4] = test system: Tribolium castaneum; test: Antifeedant activity against Tribolium castaneum (red flour beetle) assessed as reduction of food consumption at 10 ppm after 3 days by flour disk bioassay relative to control; assay type: functional; how it was run: as §1
[5] = test system: Tribolium castaneum; test: Antifeedant activity against Tribolium castaneum (red flour beetle) assessed as reduction of food consumption at 30 ppm after 3 days by flour disk bioassay relative to control; assay type: functional; how it was run: as §1
[6] = test system: Tribolium castaneum; test: Antifeedant activity against Tribolium castaneum (red flour beetle) assessed as reduction of food consumption at 1000 ppm after 3 days by flour disk bioassay relative to control; assay type: functional; how it was run: as §1

Row | EC50 [1] | Structure (SMILES) | level, % of control [2] | level, % of control [3] | level, % of control [4] | level, % of control [5] | level, % of control [6]
1 | 375.3 ppm | C=C[C@@]1(C)CC[C@@]2(C)[C@@H](CC[C@@]3(C)[C@@H]2C=C(O)C(=O)[C@@]32CO2)C1 [TAGALSIN A] | 53.15% | 73.43% | 97.56% | 88.28% | 40.05%
2 | 277.6 ppm | C=C[C@@]1(C)CC[C@@]2(C)[C@@H](CC[C@@]3(C)[C@@H]2C=C(O)C(=O)[C@]32CO2)C1 [TAGALSIN B] | 47.65% | 65.32% | 95.23% | 84.17% | 38.85%
3 | 285.4 ppm | C=C[C@@]1(C)CC[C@@]2(C)[C@@H](CC[C@](C)(C(C)=O)[C@@H]2CC(=O)O)C1 [TAGALSIN H] | 49.12% | 63.26% | 92.86% | 73.72% | 35.41%

Row | Structure (SMILES) | EC50 [1] | level, % of control [2] | level, % of control [3] | level, % of control [4] | level, % of control [5] | level, % of control [6]
4 | CC(=O)O[C@@H]1C[C@H](O)[C@@]23CO[C@@H](O)[C@]1(C)[C@@H]2C[C@@H](O)[C@]1(C)[C@@H]3C(=O)[C@H](OC(C)=O)[C@@]2(C)[C@H](c3ccoc3)C[C@H]3O[C@]321 [TOOSENDANIN] | 66 ppm |  |  |  |  | 

Reference: ChEMBL document CHEMBL3046104, “Antifeedant diterpenoids against Tribolium castaneum from the stems and twigs of Ceriops tagal (Rhizophoraceae)” (Molecules, 2011)
